Assay results as given in ChEMBL document CHEMBL3994584, “Identification of novel fluorescent probes preventing PrPSc replication in prion diseases” (Eur J Med Chem, 2017).

Assay: Antiprion activity against mouse prion protein RML infected mouse ScN2a cells assessed as reduction in proteinase K-resistant PrPSc level incubated for 5 days followed by proteinase K digestion by Western blot method
Conditions: 120 h
How it was run: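 RML-infected ScN2a cells were treated with 0.1, 1 and 10 μM for 5 days, with DMSO ≤0.1% final. Lysates (500 μg protein) were digested with 10 μg PK for 1 h at 37 °C, stopped with 2 mM PMSF and ultracentrifuged. Pellets were run on SDS-PAGE and immunoblotted with anti-PrP Fab W226, with ECL detection. Densitometry gave PK-resistant PrPSc over total PrP, with untreated set to 100%. Three independent experiments.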

SMILES | EC50 (read-out: EC50) [nM] | EC50 (read-out: pEC50 (converted)) [nM]
c1ccc(-c2cc(-c3csc(Nc4ccncc4)n3)on2)cc1 | 4420 | 4470
Cc1ccc(Nc2nc3c(s2)Cc2ccccc2-3)nc1 | 2440 | 2450
COCCOc1cc(-c2ccc(-c3csc(NC(=O)C4CC4)n3)cc2)ccn1 | 1320 | 1320
Cc1cccc(Nc2nc(-c3ccc(-c4cc[n+]([O-])cc4)cc3)cs2)n1 | 559 | 562
c1cc(-c2csc(Nc3ccc(-c4cnco4)cc3)n2)ccn1 | 124 | 123
COc1ccc(NC(=O)c2csc(Nc3ccc(C)cn3)n2)cc1OC | 2440 | 2450
c1ccc(-c2cc(-c3csc(Nc4ccc(-c5cnco5)cc4)n3)on2)cc1 | 57 | 57.5
COCCOc1ccc(-c2ccc(-c3csc(Nc4cccc(C)n4)n3)cc2)cn1 | 137 | 138
COc1ccc(-c2csc(Nc3ccccn3)n2)cc1OC | 1220 | 1230
COc1ccc(-c2csc(Nc3cccc(C)n3)n2)cc1OC | 3010 | 3020
c1ccc(-c2ccc(-c3csc(Nc4ccc5ccccc5n4)n3)s2)nc1 | 2010 | 2000
COc1ccc(-c2csc(Nc3ccncc3)n2)cc1OC | 6380 | 6460
Cc1cccc(Nc2nc(-c3ccc(-c4ccc(OC(C)C)nc4)cc3)cs2)n1 | 5860 | 5890
Cc1cccc(Nc2nc(-c3ccc(N4CCOCC4)cc3)cs2)n1 | 51 | 51.3
Cc1ccnc(Nc2nc(-c3ccncc3)cs2)c1 | 4950 | 5010
COc1ccc(-c2csc(N(C)c3ccc4ccccc4n3)n2)cc1OC | 140 | 141
Cc1cc(-c2ccc(-c3csc(Nc4cccc(C)n4)n3)cc2)ccn1 | 400 | 398
Cc1ccc(Nc2nc(-c3ccncc3)cs2)nc1 | 1570 | 1580
COc1ccnc(Nc2nc(-c3cc(-c4ccccc4)no3)cs2)c1 | 250 | 251
COc1ccc(Nc2nc(-c3cc(-c4ccccc4)no3)cs2)nc1 | 230 | 229
COc1ccc(-c2csc(Nc3cnccn3)n2)cc1OC | 15600 | 15500

SMILES | EC50 (read-out: EC50) [nM] | EC50 (read-out: pEC50 (converted)) [nM]
COc1ccc(-c2csc(NC(=O)c3ccc4ccccc4n3)n2)cc1OC | 8180 | 8130
c1ccc2nc(Nc3nc(-c4cc5ccccc5o4)cs3)ccc2c1 | 920 | 912
c1ccc(-c2cc(-c3csc(Nc4ccc5ccccc5n4)n3)on2)cc1 | 800 | 794
NS(=O)(=O)c1ccc(Nc2nc(-c3ccc(O)c(O)c3)cs2)cc1 | 13500 | 13500
COc1ccc(-c2csc(Nc3ccc4ccccc4n3)n2)cc1 | 340 | 339
COc1ccc(-c2csc(Nc3ncccn3)n2)cc1OC | 3940 | 3980
CN1CCN(c2ccc(-c3ccc(-c4csc(NC(=O)C5CC5)n4)cc3)cn2)CC1 | 70 | 70.8
Cc1cccc(Nc2nc(-c3ccc(-c4ccnc(N5CCN(C)CC5)c4)cc3)cs2)n1 | 759 | 759
COc1ccc(-c2csc(Nc3ccc4ccccc4c3)n2)cc1OC | 390 | 389
Cc1ccc(Nc2nc(-c3ccc(-c4ccccn4)s3)cs2)nc1 | 1230 | 1230
Cc1cccc(Nc2nc(-c3ccncc3)cs2)n1 | 1000 | 1000
Cc1cccc(Nc2nc(-c3ccc(-c4ccncc4)cc3)cs2)n1 | 87 | 87.1
Cc1ccnc(Nc2nc(-c3cc(-c4ccccc4)no3)cs2)c1 | 1270 | 1260
COc1ccc(-c2csc(Nc3cccnc3)n2)cc1OC | 28000 | 28200
Cc1cccc(Nc2nc(-c3ccc(-c4c(C)noc4C)cc3)cs2)n1 | 2130 | 2140
Cc1cccc(Nc2nc(-c3ccc(-c4ccnc(OC(C)C)c4)cc3)cs2)n1 | 2840 | 2820
Cc1cccc(Nc2nc(-c3ccc(-c4ccc(N5CCN(C)CC5)nc4)cc3)cs2)n1 | 96 | 95.5
Cc1cccc(Nc2nc(-c3ccc(-c4ccncc4C)cc3)cs2)n1 | 618 | 617
CN1CCN(c2cccc(Nc3nc(-c4ccc(-c5ccccc5)cc4)cs3)n2)CC1 | 1180 | 1170
CN(C)c1ccncc1-c1ccc(-c2csc(NC(=O)C3CC3)n2)cc1 | 109 | 110
Cc1cccc(Nc2nc(-c3ccc(O)c(O)c3)cs2)n1 | 2500 | 2510

SMILES | EC50 (read-out: EC50) [nM] | EC50 (read-out: pEC50 (converted)) [nM]
Cc1cccc(Nc2nc(-c3ccc(-c4ccccc4)cc3)cs2)n1 | 2290 | 1260
COc1ccc(-c2csc(Nc3cc(C)ccn3)n2)cc1OC | 1000 | 1000
CN(C)c1cccc(Nc2nc(-c3ccc(-c4ccccc4)cc3)cs2)n1 | 699 | 692
c1ccc(-c2csc(Nc3ccc4ccccc4n3)n2)cc1 | 3080 | 3090
O=C(Nc1nc(-c2ccc(-c3ccncc3)cc2)cs1)C1CC1 | 173 | 174
Cc1cccc(Nc2nc(-c3ccc(-c4ccc(N(C)C)nc4)cc3)cs2)n1 | 69 | 69.2
Cc1ccc(Nc2nc(-c3ccccc3)cs2)nc1 | 7880 | 7940
CC(=O)Nc1nc(-c2ccc(-c3ccccc3)cc2)cs1 | 119 | 120
O=C(Nc1nc(-c2ccc(-c3ccccc3)cc2)cs1)C1CC1 | 248 | 245
COc1ccc(-c2csc(N(C(C)=O)c3ccc4ccccc4n3)n2)cc1OC | 81 | 81.3
COc1ccc(-c2ccc(-c3csc(Nc4cccc(C)n4)n3)cc2)cn1 | 140 | 141
COc1ccc(-c2csc(Nc3ccc(C)cn3)n2)c(OC)c1 | 3130 | 3160
c1ccc2nc(Nc3nc(-c4ccncc4)cs3)ccc2c1 | 310 | 309
COc1ccc(-c2csc(Nc3ccc4ccccc4n3)n2)cc1OC | 430 | 427
Cc1cccc(Nc2nc(-c3cc4ccccc4o3)cs2)n1 | 1460 | 1450
COCCOc1ccc(-c2ccc(-c3csc(NC(=O)C4CC4)n3)cc2)cn1 | 118 | 117
Cc1ccc(Nc2nc(-c3ccccn3)cs2)nc1 | 860 | 851
O=C(CN1CCCC1)Nc1ccc(Cc2ccc(NC(=O)CN3CCCC3)cc2)cc1 | 1350 | 1350
Cc1ccc(Nc2nc(-c3cccc(C#N)c3)cs2)nc1 | 2290 | 2290
CN1CCN(c2cc(-c3ccc(-c4csc(NC(=O)C5CC5)n4)cc3)ccn2)CC1 | 682 | 676
COc1cc2c(cc1OC)-c1nc(Nc3ccc(C)cn3)sc1C2 | 5590 | 5620

SMILES | EC50 (read-out: EC50) [nM] | EC50 (read-out: pEC50 (converted)) [nM]
Cc1ccnc(Nc2nc(-c3cc(-c4ccc(Cl)cc4)no3)cs2)c1 | 850 | 851
COc1ccc(-c2csc(Nc3ncccc3C)n2)cc1OC | 7290 | 7240
Oc1ccc(-c2csc(Nc3ccccn3)n2)cc1O | 10000 | 10000
Cc1cccc(Nc2nc(-c3ccc(O)cc3O)cs2)n1 | 3900 | 3890
COc1ccc(-c2csc(Nc3ccc(C)cn3)n2)cc1 | 3030 | 3020
c1ccc2oc(-c3csc(Nc4ccc(-c5cnco5)cc4)n3)cc2c1 | 228 | 229
COCC(=O)Nc1nc(-c2ccc(-c3ccccc3)cc2)cs1 | 1590 | 1580
FC(F)(F)c1csc(Nc2ccc3ccccc3n2)n1 | 8660 | 8710
Cc1cccc(Nc2nc(-c3ccc(-c4cccnc4)cc3)cs2)n1 | 68 | 69.2
COc1ccc(-c2csc(Nc3ccc(C(F)(F)F)cn3)n2)cc1OC | 2530 | 2510
CC(=O)Nc1ccc(-c2csc(Nc3ccccn3)n2)cc1 | 8500 | 8510
Cc1cccc(Nc2nc(-c3cc(-c4ccccc4)no3)cs2)n1 | 820 | 813
Cc1cccc(Nc2nc(-c3ccc(N4CCN(C)CC4)cc3)cs2)n1 | 840 | 832
COCCOc1cc(-c2ccc(-c3csc(Nc4cccc(C)n4)n3)cc2)ccn1 | 153 | 155
COc1ccc(-c2csc(Nc3ccc(C)cn3)n2)cc1OC | 790 | 794
Cc1cccc(Nc2nc(-c3ccc(-c4ccc[n+]([O-])c4)cc3)cs2)n1 | 203 | 204
Cc1cccc(Nc2nc(-c3ccc(-c4ccnn4C)cc3)cs2)n1 | 89 | 89.1
Cc1ccc(Nc2nc(-c3cc(-c4ccccc4)no3)cs2)nc1 | 940 | 933
COc1ccc(-c2csc(Nc3ccccc3)n2)cc1OC | 8200 | 8130
Cc1cccc(Nc2nc(-c3ccc(-c4ccnc(N(C)C)c4)cc3)cs2)n1 | 123 | 123
c1ccc(-c2cc(-c3csc(Nc4ccccn4)n3)on2)cc1 | 600 | 603
